Reference: ChEMBL document CHEMBL4138102, “Design, synthesis and evaluation of azaacridine derivatives as dual-target EGFR and Src kinase inhibitors for antitumor treatment” (Eur J Med Chem, 2017)
pIC50: −log10 of the molar value. Values belong to the compound of their own block, whether it stands above or below them.

Experiments:
A549 [1] = test: Antiproliferative activity against human A549 cells after 48 hrs by MTT assay; type: functional, cell-based; details: A549, 48 h
Outline: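 A549 seeded at 5-7 × 10³ cells per well and incubated overnight at 37 °C, 5% CO₂. Medium then replaced with fresh medium holding graded compound concentrations or equal DMSO, 48 h. MTT (5 mg mL^-1 solution) added for 4 h, formazan dissolved in DMSO, absorbance read at 490 nm; IC₅₀ derived.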

[2] = molecular target: Epidermal growth factor receptor (Homo sapiens) (UniProt P00533); test: Inhibition of EGFR (unknown origin) at 1 uM after 15 mins by luminescence assay relative to control
Sequence of Epidermal growth factor receptor (Homo sapiens) (P00533 whole entry): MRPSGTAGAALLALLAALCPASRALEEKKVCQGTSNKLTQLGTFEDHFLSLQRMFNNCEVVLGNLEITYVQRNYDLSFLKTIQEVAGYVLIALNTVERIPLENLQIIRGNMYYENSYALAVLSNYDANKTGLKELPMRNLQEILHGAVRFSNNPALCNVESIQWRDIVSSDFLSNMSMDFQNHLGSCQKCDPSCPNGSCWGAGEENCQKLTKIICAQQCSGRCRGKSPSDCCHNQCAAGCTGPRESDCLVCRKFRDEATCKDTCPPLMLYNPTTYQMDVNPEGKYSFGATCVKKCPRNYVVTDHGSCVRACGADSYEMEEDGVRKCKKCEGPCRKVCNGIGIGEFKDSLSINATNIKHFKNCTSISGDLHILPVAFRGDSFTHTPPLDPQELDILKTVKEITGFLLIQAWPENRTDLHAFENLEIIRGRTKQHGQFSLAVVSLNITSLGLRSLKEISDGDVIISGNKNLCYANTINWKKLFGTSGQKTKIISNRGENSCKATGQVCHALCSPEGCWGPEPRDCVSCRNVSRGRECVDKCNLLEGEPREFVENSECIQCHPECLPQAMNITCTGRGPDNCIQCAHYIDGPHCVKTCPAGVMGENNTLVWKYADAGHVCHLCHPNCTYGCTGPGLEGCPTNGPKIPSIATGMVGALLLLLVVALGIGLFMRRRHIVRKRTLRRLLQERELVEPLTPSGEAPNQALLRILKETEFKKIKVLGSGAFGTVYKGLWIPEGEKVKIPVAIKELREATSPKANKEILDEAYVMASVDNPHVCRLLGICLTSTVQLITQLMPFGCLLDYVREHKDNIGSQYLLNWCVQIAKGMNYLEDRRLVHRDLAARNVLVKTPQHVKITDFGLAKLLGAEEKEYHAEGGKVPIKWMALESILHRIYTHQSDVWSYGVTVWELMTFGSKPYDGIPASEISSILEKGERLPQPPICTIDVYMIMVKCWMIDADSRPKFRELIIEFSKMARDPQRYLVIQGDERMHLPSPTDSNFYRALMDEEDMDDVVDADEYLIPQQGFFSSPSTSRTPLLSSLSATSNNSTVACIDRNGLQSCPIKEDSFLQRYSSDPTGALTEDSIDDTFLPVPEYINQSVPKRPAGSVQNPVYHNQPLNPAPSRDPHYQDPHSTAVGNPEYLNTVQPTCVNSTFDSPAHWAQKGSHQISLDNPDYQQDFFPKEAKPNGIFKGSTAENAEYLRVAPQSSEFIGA
Outline: (§1)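 Contract HTRF-format assay: enzyme, substrate, ATP and compound mixed in 50 mM HEPES/NaOH pH 7.0, 0.02% NaN₃, 0.01% BSA, 0.1 mM orthovanadate, 5 mM MgCl₂, 1 mM DTT. Incubated 15 min at room temperature with compound in 2.5% DMSO. Streptavidin-XL665 and TK antibody europium cryptate added in KF/EDTA buffer; signal read on EnVision; % inhibition computed.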

[3] = molecular target: Epidermal growth factor receptor (Homo sapiens) (UniProt P00533); test: Inhibition of EGFR (unknown origin) at 10 uM after 15 mins by luminescence assay relative to control; outline: as §1
K562 [4] = test: Antiproliferative activity against human K562 cells after 48 hrs by MTT assay; type: functional, cell-based; details: K562, 48 h
Outline: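 K562 at 7×10⁵ cells mL^-1 seeded and held 12 h at 37 °C, 5% CO₂. Compound added in triplicate per concentration for 48 h. MTT (5 mg mL^-1 solution) added for 4 h at 37 °C, formazan dissolved in DMSO, absorbance read at 490 nm; IC₅₀ derived.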

Calf thymus DNA [5] = test: Binding affinity to calf thymus DNA by UV-visible absorption spectral analysis; type: nucleic-acid assay; details: Bos taurus
[6] = molecular target: Proto-oncogene tyrosine-protein kinase Src (Homo sapiens) (UniProt P12931); test: Inhibition of SRC (unknown origin) at 1 uM after 15 mins by luminescence assay relative to control; outline: as §1
Sequence of Proto-oncogene tyrosine-protein kinase Src (Homo sapiens) (P12931 2-536 limits assumed): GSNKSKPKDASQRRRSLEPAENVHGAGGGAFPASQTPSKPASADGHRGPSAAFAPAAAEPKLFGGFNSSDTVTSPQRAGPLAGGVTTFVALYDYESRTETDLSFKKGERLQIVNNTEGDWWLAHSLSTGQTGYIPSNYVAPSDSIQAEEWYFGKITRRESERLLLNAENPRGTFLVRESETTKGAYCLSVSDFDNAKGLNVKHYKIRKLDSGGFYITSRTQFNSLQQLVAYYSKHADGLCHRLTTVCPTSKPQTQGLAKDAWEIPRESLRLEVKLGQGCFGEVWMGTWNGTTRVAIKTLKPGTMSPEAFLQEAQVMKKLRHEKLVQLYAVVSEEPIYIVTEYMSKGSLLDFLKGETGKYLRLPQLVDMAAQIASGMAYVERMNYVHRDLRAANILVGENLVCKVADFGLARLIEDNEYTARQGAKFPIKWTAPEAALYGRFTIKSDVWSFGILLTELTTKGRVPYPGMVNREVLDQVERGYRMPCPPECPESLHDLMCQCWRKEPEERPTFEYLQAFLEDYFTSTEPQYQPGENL

[7] = molecular target: Proto-oncogene tyrosine-protein kinase Src (Homo sapiens) (UniProt P12931); test: Inhibition of SRC phosphorylation in human A549 cells after 48 hrs by Western blot analysis; type: cell-based
Outline: (§2)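 Cells exposed to 0, 0.1, 0.5 and 2.5 µM for 48 h, then lysed and protein quantified. Equal protein loads run on 10% SDS-PAGE, transferred to PVDF and probed for EGFR, p-EGFR, Src and p-Src with HRP secondaries and luminescence detection. Band density expressed as percentage of β-actin.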

[8] = molecular target: Epidermal growth factor receptor (Homo sapiens) (UniProt P00533); test: Inhibition of EGFR phosphorylation in human A549 cells by measuring EGFR phosphorylated protein level up to 2.5 uM after 48 hrs by Western blot analysis (reference value: 50.21%); type: cell-based; parameters: scale not given: the % may be the effect or the level left; outline: as §2
K562 [9] = test: Induction of apoptosis in human K562 cells assessed as late apoptotic cells at 0.01 uM after 48 hrs by Annexin V-FITC/propidium iodide based flow cytometric analysis (reference value: 2.49%); type: functional
A549 [10] = test: Downregulation of SRC protein expression in human A549 cells after 48 hrs by Western blot analysis; type: functional, cell-based; outline: as §2
K562 [11] = test: Induction of apoptosis in human K562 cells assessed as necrotic cells at 1 uM after 48 hrs by Annexin V-FITC/propidium iodide based flow cytometric analysis (reference value: 0.22%); type: functional
A549 [12] = test: Downregulation of EGFR protein expression in human A549 cells by measuring EGFR level up to 2.5 uM after 48 hrs by Western blot analysis (reference value: 48.02%); type: functional; outline: as §2
K562 [13] = test: Induction of apoptosis in human K562 cells assessed as early apoptotic cells at 0.01 uM after 48 hrs by Annexin V-FITC/propidium iodide based flow cytometric analysis (reference value: 4.68%); type: functional
K562 [14] = test: Induction of apoptosis in human K562 cells assessed as late apoptotic cells at 1 uM after 48 hrs by Annexin V-FITC/propidium iodide based flow cytometric analysis (reference value: 2.49%); type: functional
A549 [15] = test: Downregulation of EGFR protein expression in human A549 cells after 48 hrs by Western blot analysis; type: functional, cell-based; outline: as §2
[16] = molecular target: Epidermal growth factor receptor (Homo sapiens) (UniProt P00533); test: Inhibition of EGFR phosphorylation in human A549 cells after 48 hrs by Western blot analysis; type: cell-based; outline: as §2
A549 [17] = test: Antiinvasive activity in human A549 cells at 0.1 uM preincubated for 6 hrs followed by cell seeding on the inserts to reach confluence for 12 hrs measured after 24 hrs by trypan blue staining-based bright-field light microscopic analysis relative to control; type: functional
Outline: (§3)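 A549 cells pretreated with compound for 6 h, seeded on fibronectin-coated 8 µm pore invasion inserts to reach confluence over 12 h, then cultured another 24 h with drug. Cells fixed in 4% formaldehyde, non-invading cells swabbed off, invaders stained with 0.08% trypan blue for 15 min. Five random bright-field views counted; mean ± SEM of five experiments versus control.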

K562 [18] = test: Induction of apoptosis in human K562 cells assessed as early apoptotic cells at 0.1 uM after 48 hrs by Annexin V-FITC/propidium iodide based flow cytometric analysis (reference value: 4.68%); type: functional
K562 [19] = test: Induction of apoptosis in human K562 cells assessed as necrotic cells at 0.01 uM after 48 hrs by Annexin V-FITC/propidium iodide based flow cytometric analysis (reference value: 0.22%); type: functional
Calf thymus DNA [20] = test: Binding affinity to calf thymus DNA by fluorescence titration method; type: nucleic-acid assay; details: Bos taurus
K562 [21] = test: Induction of apoptosis in human K562 cells after 48 hrs by Annexin V-FITC/propidium iodide based flow cytometric analysis; type: functional, cell-based
K562 [22] = test: Induction of apoptosis in human K562 cells assessed as early apoptotic cells at 1 uM after 48 hrs by Annexin V-FITC/propidium iodide based flow cytometric analysis (reference value: 4.68%); type: functional
A549 [23] = test: Antiinvasive activity in human A549 cells at 1 uM preincubated for 6 hrs followed by cell seeding on the inserts to reach confluence for 12 hrs measured after 24 hrs by trypan blue staining-based bright-field light microscopic analysis relative to control; type: functional; outline: as §3
K562 [24] = test: Induction of apoptosis in human K562 cells assessed as late apoptotic cells at 0.1 uM after 48 hrs by Annexin V-FITC/propidium iodide based flow cytometric analysis (reference value: 2.49%); type: functional
K562 [25] = test: Induction of apoptosis in human K562 cells assessed as necrotic cells at 0.1 uM after 48 hrs by Annexin V-FITC/propidium iodide based flow cytometric analysis (reference value: 0.22%); type: functional

pIC50 (A549 [1]): 4.91
inhibition [2]: 52.4%
inhibition [3]: 95.4%
pIC50 (K562 [4]): 5.88
SMILES: O=C(Nc1ccc(Nc2ncnc3c2Cc2ccccc2N3)cc1)c1cccc(C(F)(F)F)c1

pIC50 (A549 [1]): 4.61
inhibition [3]: 51.1%
pIC50 (K562 [4]): 5.44
SMILES: Cc1cccc(C(=O)Nc2ccc(Nc3ncnc4c3Cc3ccccc3N4)cc2)c1

pIC50 (A549 [1]): < 4.60
inhibition [3]: 65.4%
pIC50 (K562 [4]): 5.16
SMILES: Cc1cccc(NC(=O)Nc2ccc(Nc3ncnc4c3Cc3ccccc3N4)cc2)c1

pIC50 (A549 [1]): 4.87
inhibition [3]: 24.9%
pIC50 (K562 [4]): 5.44
SMILES: COc1cccc(NC(=O)Nc2ccc(Nc3ncnc4c3Cc3ccccc3N4)cc2)c1

pIC50 (A549 [1]): 5.03
inhibition [3]: 35.4%
pIC50 (K562 [4]): 5.47
SMILES: O=C(Nc1ccc(Nc2ncnc3c2Cc2ccccc2N3)cc1)Nc1cccc(C(F)(F)F)c1

pIC50 (A549 [1]): 5.17
inhibition [3]: 55.4%
pIC50 (K562 [4]): 5.50
SMILES: O=C(Nc1ccc(Nc2ncnc3c2Cc2ccccc2N3)cc1)Nc1cccc(F)c1

Kb (Calf thymus DNA [5]): 4.16 ×10³ /M
inhibition [6]: 72.1%
inhibition [7]: Dose-dependent effect
Activity [8]: 3.11%
inhibition [16]: Dose-dependent effect
pIC50 (A549 [1]): 6.60
K (Calf thymus DNA [20]): 973 M⁻¹
inhibition [3]: 33.1 to 33.5%
pIC50 (K562 [4]): 6.66
SMILES: O=C(Nc1ccc(Nc2ncnc3c2Cc2ccccc2N3)cc1)c1cccc(F)c1
Activity (K562 [9]): 3.06%
Activity (A549 [10]): Dose-dependent effect
Activity (K562 [11]): 0.77%
Activity (A549 [12]): 3.03%
Activity (K562 [13]): 11.14%
Activity (K562 [14]): 45.15%
Activity (A549 [15]): Dose-dependent effect
inhibition at 0.1 µM (A549 [17]): 52.5%
Activity (K562 [18]): 18.82%
Activity (K562 [19]): 0.17%
Activity (K562 [21]): Dose-dependent effect
Activity (K562 [22]): 4.19%
inhibition at 1 µM (A549 [23]): 82.8%
Activity (K562 [24]): 27.11%
Activity (K562 [25]): 1.06%

pIC50 (A549 [1]): 4.68
inhibition [3]: 30.9%
pIC50 (K562 [4]): 6.39
SMILES: O=C(Nc1ccc(Nc2ncnc3c2Cc2ccccc2N3)cc1)c1cccc(Cl)c1

pIC50 (A549 [1]): 4.74
inhibition [3]: 30.7%
pIC50 (K562 [4]): 5.51
SMILES: O=C(Nc1cccc(Nc2ncnc3c2Cc2ccccc2N3)c1)c1ccccc1

pIC50 (A549 [1]): 5.34
SMILES: Cc1ccc(NC(=O)c2ccc(CN3CCN(C)CC3)cc2)cc1Nc1nccc(-c2cccnc2)n1 [IMATINIB]

pIC50 (A549 [1]): 5.04
inhibition [3]: 21.4%
SMILES: COc1ccc2c(Nc3ccc(NC(=O)Nc4ccccc4)cc3)c3ccccc3nc2c1

pIC50 (A549 [1]): 4.84
inhibition [3]: 12.6%
pIC50 (K562 [4]): 5.60
SMILES: O=C(Nc1ccc(Nc2ncnc3c2Cc2ccccc2N3)cc1)c1ccccc1

pIC50 (A549 [1]): 4.91
inhibition [3]: 30.2%
pIC50 (K562 [4]): 5.92
SMILES: O=C(Nc1cccc(Nc2ncnc3c2Cc2ccccc2N3)c1)c1cccc(Cl)c1

pIC50 (A549 [1]): 4.75
inhibition [3]: 42.1%
pIC50 (K562 [4]): 5.51
SMILES: O=C(Nc1ccc(Nc2ncnc3c2Cc2ccccc2N3)cc1)Nc1cccc(Cl)c1

pIC50 (A549 [1]): 4.85
inhibition [3]: 35.4%
pIC50 (K562 [4]): 5.67
SMILES: COc1cccc(C(=O)Nc2ccc(Nc3ncnc4c3Cc3ccccc3N4)cc2)c1

pIC50 (A549 [1]): < 4.60
inhibition [3]: 53%
pIC50 (K562 [4]): 5.31
SMILES: Cc1cccc(C(=O)Nc2cccc(Nc3ncnc4c3Cc3ccccc3N4)c2)c1

pIC50 (A549 [1]): 5.02
inhibition [3]: 16.3%
pIC50 (K562 [4]): 5.72
SMILES: O=C(Nc1cccc(Nc2ncnc3c2Cc2ccccc2N3)c1)c1cccc(C(F)(F)F)c1

pIC50 (A549 [1]): 4.74
inhibition [3]: 32%
pIC50 (K562 [4]): 5.29
SMILES: O=C(Nc1ccccc1)Nc1ccc(Nc2ncnc3c2Cc2ccccc2N3)cc1

pIC50 (A549 [1]): 5.04
inhibition [3]: 24.5%
pIC50 (K562 [4]): 6.14
SMILES: O=C(Nc1cccc(Nc2ncnc3c2Cc2ccccc2N3)c1)c1cccc(F)c1

pIC50 (A549 [1]): 4.87
inhibition [3]: 31.9%
pIC50 (K562 [4]): 5.51
SMILES: COc1cccc(C(=O)Nc2cccc(Nc3ncnc4c3Cc3ccccc3N4)c2)c1
